STAT1 inh = reduces IFN-gamma driven STAT1 reporter signal; NIH 3T3 STAT1-luciferase reporter, luminescence; inhibition, % at 5.5 µM; 200,000 tested, 0.35% active; AID 920;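 active = inhibition above a set limit, the mean inhibition across all tested compounds plus 3 SD, cut at about 34% in these data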
STAT3 activator = increases IL-6 driven STAT3 reporter signal; AID 871; U3A cells, IL-6 STAT3-luciferase reporter, luminescence; 100% = signal with IL-6 EC80 alone; 190,000 tested, 0.91% active; activation (% of control), % at 5.6 µM;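 active = activation above the screen-wide mean of compound activation plus 3 SD, cut at about 130% in these data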
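Detection: reporter luminescence signal / Assay system: STAT1-lacking human U3A cells, STAT3 luciferase reporter / Incubation: compound pre-incubation 1 h before IL-6, then 6 h stimulation at 37 °C / Control set: IL-6-only high control / Read-out: % activation relative to IL-6 control / Probe or stimulus: Interleukin-6, 33 ng/mL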
STAT3 inh-1 = inhibitors of IL-6 induced STAT3 signaling. U3A cells, IL-6 STAT3-luciferase reporter, luminescence; host cell line lacks STAT1. inhibition, % at 5.5 µM. 190,000 tested, 0.89% active;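 active = inhibition above the mean inhibition across all screened compounds plus 3 SD, cut at about 44% in these data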
APP 5'UTR act = activates APP 5'UTR luciferase reporter; 190,000 tested, 1% active; activation, % at 2 µM; SH-SY5Y APP 5'UTR luciferase reporter, luminescence; zero percent = DMSO vehicle wells; AID 1276;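 active = activation above a set limit, based on mean plus 3 SD of controls, cut at about 140% in these data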
NF-kB neuron act = raises NF-kB expression in human neuronal cells; NF-kB reporter expression; hits give high values; fold change at 12.5 µM; 190,000 tested, 1.6% active; in the data active = fold change above about 3.3
STAT1 activator = activators of IFN-gamma induced STAT1 signaling | 200,000 tested, 2.6% active | AID 932 | NIH 3T3 STAT1-luciferase reporter, luminescence; 100% = IFN-gamma alone, no compound | activation (% of control), % at 5.5 µM;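 active = activation above the screen-wide mean activation plus 3 SD, cut at about 130% in these data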
STAT3 inh-2 = STAT3 inhibition, confirmation assay; U3A cells, IL-6 STAT3 luciferase reporter, luminescence; cell line lacks STAT1; AID 1265; inhibition, % at 5.7 µM; 1,200 tested, 45% active; shares compounds with STAT3 inh-1;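 active = inhibition above the hit cutoff computed for the primary STAT3 screen, cut at about 44% in these data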
NFkB inh 2 = counter-screen for STAT3 inhibitors: NF-kappaB inhibition; inhibition, % at 5.7 µM; shares compounds with STAT3 inh-1; 1,200 tested, 36% active; HEK293T NF-kB luciferase reporter, TNF-alpha induced;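 active = inhibition above the mean of solvent-only control wells plus 3 SD, cutoff set per campaign, cut at about 13% in these data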
STAT1 inh STAT3c = inhibits STAT1, counter-screen to STAT3 inhibitors. shares compounds with STAT3 inh-1. NIH 3T3 STAT1-luciferase reporter, IFN-gamma induced, luminescence. inhibition, % at 5.7 µM. 1,200 tested, 27% active. AID 1317;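 active = inhibition above the mean plus 3 SD of solvent-only control wells, limit set per screening run, cut at about 16% in these data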
Each line names hits and unclear results; the compound was inactive in the other large screens (follow-up assays come after a bar, where shown). Only some compounds are listed: those with a hit (about 4.9% of all), similar ones and a draw of the others.

O=C(Nc1nnc(-c2ccco2)s1)c1ccccc1	STAT3 inh-1 47, APP 5'UTR act 161, NF-kB neuron act 4.2 | STAT3 inh-2 inactive | NFkB inh 2 inactive | STAT1 inh STAT3c inactive
Cc1cc(C(=O)COC(=O)c2ccc[nH]c2=O)c(C)n1-c1ccc(F)cc1	none
C=CCSC1=N/C(=C\c2ccc(C(=O)O)cc2)C(=O)S1	none
Cc1cc(C(=O)Cn2nnc3ccccc3c2=O)c(C)n1Cc1cccs1	STAT3 inh-1 46, APP 5'UTR act 223 | STAT3 inh-2 inactive | NFkB inh 2 inactive | STAT1 inh STAT3c inactive
O=c1c(Cc2ccc(Cl)cc2Cl)c(O)ccn1CCCN1CCOCC1	none
CCCc1n[nH]c2c1/C(=N/O)CC(c1ccccc1)C2 (stereo not drawn)	STAT3 inh-1 45 | STAT3 inh-2 44 | NFkB inh 2 inactive | STAT1 inh STAT3c inactive
O=C(O)/C=C/C(=O)N(Cc1ccc2c(c1)OCO2)C1CC(=O)N(CCc2ccccc2)C1=O (stereo not drawn)	none
CCCCOc1ncnc2c1[nH]c1ccccc12	STAT3 inh-1 50 | STAT3 inh-2 inactive | NFkB inh 2 19 | STAT1 inh STAT3c 25
O=C(Nc1ccc(N2CCCC2)cc1)c1ccc2ccccc2c1	none
Nc1nc2nc(-c3ccccc3)cc(=O)n2[nH]1	none
Cc1ccc(NS(=O)(=O)c2cccc(C(=O)N/N=C/c3ccc4c(c3)OCCO4)c2)c(C)c1	none
O=C1Nc2ccccc2C1(O)c1ccccc1 (stereo not drawn)	none
Cc1cc2ncc(C(=O)N=CN(C)C)cn2n1	none
O=C(Nc1ccc(S(=O)(=O)N2CCCC2)cc1)c1ccc(CN2CCc3ccccc3C2)cc1	STAT3 inh-1 82.1 | STAT3 inh-2 84.8 | NFkB inh 2 33.7 | STAT1 inh STAT3c inactive
O=C(/C(=C(\[O-])c1ccccc1)[n+]1ccc2ccccc2c1)c1ccc([N+](=O)[O-])cc1	none
Cc1ccccc1C(=O)c1cccn1CC(=O)NC(C)c1ccc2c(c1)OCCO2 (stereo not drawn)	none
Cc1ccc2nc(-c3ccc(NC(=O)CCS(=O)(=O)c4ccccc4)cc3)sc2c1	STAT3 inh-1 72, NF-kB neuron act 3.6 | STAT3 inh-2 48 | NFkB inh 2 22 | STAT1 inh STAT3c inactive
CCOc1nc(C)ccc1-c1noc(-c2ccccn2)n1	none
Cc1cc(NC(=O)CSC2=Nc3ccccc3C3=NC(Cc4ccccc4)C(=O)N23)n[nH]1 (stereo not drawn)	none
Cc1nnc(NC(=O)c2ccco2)s1	none
CCCOc1ccc(-c2nnc(-c3cccs3)o2)cc1	STAT3 inh-1 66.1, NF-kB neuron act 5.17 | STAT3 inh-2 inactive | NFkB inh 2 inactive | STAT1 inh STAT3c inactive
C=CCSc1nc(-c2ccc(OC)cc2)c(C#N)c(=O)n1CC=C	none
CCCC(=O)Nc1ccc(Cl)c(NC(=S)NC(=O)c2ccco2)c1	none
Cc1ccc(NC(=O)N2CCCc3ccccc32)cc1	none
CCCCOc1ncnc2c1[nH]c1ccc(OC)cc12	STAT3 inh-1 46, NF-kB neuron act 4.4, STAT1 activator 137 | STAT3 inh-2 inactive | NFkB inh 2 inactive | STAT1 inh STAT3c inactive
O=C(Nc1ccc(Cn2cccn2)cc1)c1ccc(COc2ccc(Br)cc2)cc1	none
Cc1sc(NC(=O)CN2CCOCC2)nc1-c1ccc2c(c1)CCN2S(=O)(=O)c1ccccc1	STAT3 inh-1 66 | STAT3 inh-2 52 | NFkB inh 2 22 | STAT1 inh STAT3c 20
c1ccn2c(c1)nc1c2nc2ccccn21	none
O=C(Nc1ccc(N2CCN(C(=O)c3ccc(Cl)cc3)CC2)cc1)c1ccc2c(c1)OCCO2	STAT3 inh-1 87 | STAT3 inh-2 79 | NFkB inh 2 29 | STAT1 inh STAT3c inactive
CS(=O)(=O)N1CCCC(c2nc(-c3ccc(S(=O)(=O)NCc4ccccc4)cc3)no2)C1 (stereo not drawn)	STAT3 inh-1 66 | STAT3 inh-2 72 | NFkB inh 2 26 | STAT1 inh STAT3c 22
Cc1ccc(S(=O)(=O)CC2CSc3nc4ccccc4n32)cc1 (stereo not drawn)	STAT3 inh-1 87.9 (no result: APP 5'UTR act) | STAT3 inh-2 84.0 | NFkB inh 2 34.3 | STAT1 inh STAT3c 31.9
O=C(Nc1nc(-c2ccc3c(c2)OCCO3)cs1)c1ccc(S(=O)(=O)N2CCCCC2)cc1	STAT3 inh-1 45 | STAT3 inh-2 62 | NFkB inh 2 18 | STAT1 inh STAT3c inactive
O=C(N/N=C/c1cccc(Oc2ccccc2)c1)c1cc[n+]([O-])cc1	none
Clc1ccc(OCc2cc(-c3ccccc3)no2)c(Cl)c1	STAT3 inh-1 76, APP 5'UTR act 188, NF-kB neuron act 4.5 | STAT3 inh-2 46 | NFkB inh 2 inactive | STAT1 inh STAT3c inactive
CCC(C)(C(=O)NC1CCCC1)N(C)C(=O)c1ccccn1 (stereo not drawn)	none
O=C1C(c2ccnc3ccccc23)=C(O)c2ccccc21	STAT3 inh-1 48, APP 5'UTR act 183 | STAT3 inh-2 inactive | NFkB inh 2 38 | STAT1 inh STAT3c inactive
CCc1nnc2sc(-c3ccc(NC(=O)c4ccc5c(c4)OCCO5)cc3)nn12	STAT3 inh-1 55 | STAT3 inh-2 51 | NFkB inh 2 13 | STAT1 inh STAT3c 32
O=C(C1CCC(CNc2nc(=S)[nH]c3ccccc23)CC1)N1CCN(c2ccccn2)CC1 (stereo not drawn)	STAT3 inh-1 50 | STAT3 inh-2 52 | NFkB inh 2 inactive | STAT1 inh STAT3c 35
COc1ccc(Cc2noc(CN3CCC(c4ccncc4)CC3)n2)cc1OC	STAT3 inh-1 60 | STAT3 inh-2 inactive | NFkB inh 2 14 | STAT1 inh STAT3c inactive
O=C1c2ccccc2C(=O)C1c1ccc2ccccc2n1	STAT3 inh-1 49.0 | STAT3 inh-2 inactive | NFkB inh 2 41.6 | STAT1 inh STAT3c inactive
CC(=O)Nc1ccc(SCC(=O)c2cc(C)n(-c3ccccc3)c2C)cc1	STAT3 inh-1 44, STAT1 activator 141 | STAT3 inh-2 inactive | NFkB inh 2 inactive | STAT1 inh STAT3c inactive
COc1ccc(NC(=O)C2=Cc3ccccc3OC2)cc1	STAT3 inh-1 58, APP 5'UTR act 157, NF-kB neuron act 9.5 | STAT3 inh-2 inactive | NFkB inh 2 inactive | STAT1 inh STAT3c inactive
Cc1ccc(N(C(=O)CCl)C(C(=O)NC2CCCCC2)c2cccnc2)cc1C (stereo not drawn)	STAT3 inh-1 70 | STAT3 inh-2 102 | NFkB inh 2 40 | STAT1 inh STAT3c 40
Cc1cc(NC(=O)c2ccc3c(c2)OCCO3)no1	STAT3 inh-1 74, NF-kB neuron act 4 | STAT3 inh-2 inactive | NFkB inh 2 inactive | STAT1 inh STAT3c inactive
O=C(Nc1ccc(-c2nc3ccccc3s2)cc1)c1cc(-n2cnnc2)ccc1Cl	STAT3 inh-1 62.0 | STAT3 inh-2 inactive | NFkB inh 2 inactive | STAT1 inh STAT3c inactive
O=C1c2ccc(Br)cc2C(=O)N1c1ccc(Cc2ccncc2)cc1	STAT3 inh-1 59.3 | STAT3 inh-2 58.7 | NFkB inh 2 inactive | STAT1 inh STAT3c inactive
O=C(c1ccccc1)N1CCC(c2nc(-c3ccc(S(=O)(=O)NCC4CCCO4)cc3)no2)CC1 (stereo not drawn)	STAT3 inh-1 69 (no result: APP 5'UTR act) | STAT3 inh-2 inactive | NFkB inh 2 22 | STAT1 inh STAT3c 27

Screening data as filed in PubChem BioAssay.
